# In the library only some 4% were active in any assay of this set; here they are far more common.
# Statin myotox sup = protects C2C12 myotubes from simvastatin toxicity; ATP luminescence, 48 h; scaled: DMSO 0, geranylgeraniol control 100; rescue of ATP level, % at 7.49 µM; actives 0.78% (n = 330,000);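 active means mean ATP rescue above about 67%, or every replicate alone reaching that limit, limit read from the data, passing the limit was not always enough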;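 further: myotubes were challenged with 10 µM simvastatin during compound exposure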
# SIRT5 inh = inhibitors of human sirtuin-5 desuccinylase | Purified SirT5, succinyl-peptide AMC, trypsin-coupled fluorescence | inhibition, % at 15 µM | actives 1.1% (n = 330,000); in the data active means inhibition above about 15%
# Target sequence (Q9NXA8 whole entry, looked up): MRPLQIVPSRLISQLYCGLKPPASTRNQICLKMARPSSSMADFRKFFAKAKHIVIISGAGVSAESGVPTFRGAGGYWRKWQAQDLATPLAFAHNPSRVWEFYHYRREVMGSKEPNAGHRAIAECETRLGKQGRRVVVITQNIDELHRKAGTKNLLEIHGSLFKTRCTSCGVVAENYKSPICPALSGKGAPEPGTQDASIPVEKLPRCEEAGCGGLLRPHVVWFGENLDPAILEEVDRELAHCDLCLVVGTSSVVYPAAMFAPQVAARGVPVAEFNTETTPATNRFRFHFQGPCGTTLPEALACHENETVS
# E-selectin induc = induces E-selectin expression in human endothelial cells. P16581. HUVEC E-selectin immunofluorescence imaging; normalized: neutral wells 0, TNF-alpha wells 100. activation, % at 7.58 µM. actives 0.37% (n = 260,000). AID 686992;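 active means mean E-selectin-positive cell signal at least 10% of the positive control, reached in at least 60% of replicates, without over 20% cell loss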
#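 Test system: HUVEC; input: 3,000 HUVEC/well; measured by: immunofluorescence imaging; read-out: % PE-positive cells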
# rRNA inh HTS = selective bacterial rRNA inhibition in E. coli | AID 720706 | E. coli WT GFP vs humanized-ribosome RFP mutants, fluorescence, 24 h; stronger effect = lower value; DMSO median 0, no signal -100 | GFP signal change (wild-type ribosome), % (concentration not given with the values) | actives 1.6% (n = 350,000);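 active means significant combined selectivity score with lowered wild-type GFP, culture density cut under 30%, mutant RFP and density less affected; inactive means any of these conditions unmet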
# FN deposition inh = fibronectin deposition inhibition. AH1F fibroblasts, Alexa488-fibronectin deposition fluorescence, overnight. inhibition, % at 12.6 µM. actives 0.086% (n = 350,000);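 active means mean inhibition across replicates of 30% or more, regardless of how many single replicates reach that level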;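 further: positive control wells lacked labelled fibronectin entirely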
#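 Material: AH1F fibroblast monolayer depositing Alexa488-labelled fibronectin into matrix | Input: 10000 AH1F cells/well | Medium: DMEM plus 2% serum, read in PBS | Reagent: Alexa488-fibronectin, 24 nM final in well | Compound dosing: One dose per compound, pinned | Schedule: 1 h adhesion, overnight exposure | Measured by: Fluorescence at 485 nm excitation, 525 nm emission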
# FGF22 binding = shifts melting point of recombinant human FGF22; Q9HCT0; recombinant FGF22 thermal shift, SYPRO orange fluorescence; percent of sucrose octasulfate shift, DMSO zero; activity (Tm shift, normalised), % at 9.99 µM; actives 1.5% (n = 340,000); AID 651658;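 active means mean Tm shift, scaled 0 neutral to 100 positive control, at about 1.3% or above, every replicate too, limit read from the data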
# Target sequence (Q9HCT0 whole entry, looked up): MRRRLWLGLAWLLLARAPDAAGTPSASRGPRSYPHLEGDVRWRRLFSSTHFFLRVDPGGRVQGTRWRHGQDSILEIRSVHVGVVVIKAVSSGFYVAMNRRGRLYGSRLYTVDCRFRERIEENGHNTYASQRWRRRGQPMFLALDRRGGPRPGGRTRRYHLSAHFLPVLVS
# Starred values were filed as active, the others as inactive; ? = inconclusive; · = no result given.
SMILES,Statin myotox sup,SIRT5 inh,E-selectin induc,rRNA inh HTS,FN deposition inh,FGF22 binding
C[C@H]1CN([C@@H](C)CO)C(=O)c2cc(NC(=O)Nc3ccc4c(c3)OCO4)ccc2O[C@@H]1CN(C)S(=O)(=O)c1cccs1,4,4,0,-8,10,0
CC(=O)N(C)C[C@H]1Oc2cc(C#Cc3ccccc3)ccc2S(=O)(=O)N([C@H](C)CO)C[C@@H]1C,2,5,0,-8,·,-1
Cc1ccccc1C(=O)N1CCN(c2ccc(NC(=O)c3ccccc3[N+](=O)[O-])cc2)CC1,·,19*,·,14,-4,0
CCCOCc1ccc(O)c2ncccc12,-3,-5,0,-10,0,0
CCOc1ccc(C(C)=O)cc1CSc1nc2nc(C)cc(C)n2n1,·,1,·,6,14,43*
C/C(=N\OCc1ccc(C#N)cc1)c1ccccc1,·,-17,·,-8,2,44*
N#Cc1cccn1-c1nccs1,·,0,·,13,·,43*
COc1ccc(NC(=O)N(C)C[C@@H]2Oc3cc(-c4ccc(C)cc4)ccc3S(=O)(=O)N([C@@H](C)CO)C[C@H]2C)cc1,-9,9,0,4,·,0
CC(NC(=O)COC(=O)c1nc(Cl)ccc1Cl)c1ccccc1 (centres undefined),2,·,0,1,5,44*
Cc1ccc(-c2nc3c(Cl)cc(C(F)(F)F)cn3c2Cc2cccc(F)c2)cc1,1,22*,0,0,13,0
C/C(=N\NC(=O)CN(c1ccc(Oc2ccccc2)cc1)S(C)(=O)=O)C(C)(C)C,·,-4,0,-2,-7,44*
c1ccc(CCNc2nc(-c3ccncc3)cs2)cc1,-3,-1,0,-1,-3,0
CCCc1nc2oc3ccccc3c(=O)c2c(=O)n1-c1ccccc1,·,1,0,-30*,0,0
C[C@@H]1CCCCO[C@H](CN(C)C(=O)c2ccccc2)[C@@H](C)CN([C@@H](C)CO)C(=O)c2cc(NC(=O)Cc3ccccc3)ccc2O1,·,2,0,-6,·,0
COCCNC(=O)[C@H]1[C@H](CO)[C@H]2Cn3c(ccc(-c4ccccc4)c3=O)[C@@H]1N2C(=O)NC(C)C,-6,-38,-2,2,·,0
CO[C@H]1CN(C)C(=O)c2cc(NC(=O)c3cnccn3)ccc2OC[C@H](C)N(C)C[C@H]1C,4,-2,0,0,-9,0
O=C(Cn1cnc2c(cnn2-c2ccc(Cl)cc2)c1=O)NCC1CCCO1 (centres undefined),85*,·,·,·,·,·
Cc1noc(C)c1NC(=O)N(C)C[C@H]1Oc2c(NC(=O)NC(C)C)cccc2C(=O)N([C@@H](C)CO)C[C@@H]1C,·,-1,1,1,·,0
CC1CCC(NC(=O)c2cccc(S(=O)(=O)N3CCOCC3)c2)CC1 (centres undefined),-6,·,0,2,4,43*
C[C@H]1CN([C@@H](C)CO)C(=O)c2cccc(NC(=O)c3cnccn3)c2O[C@@H]1CN(C)C(=O)Nc1ccc(C(F)(F)F)cc1,-22,-1,·,-2,17,0
COc1ccc(S(=O)(=O)N(C)C[C@H]2Oc3ccc(NC(=O)Nc4ccc5c(c4)OCO5)cc3CC(=O)N([C@@H](C)CO)C[C@H]2C)cc1,-4,-1,79*,-1,·,1
C[C@@H]1CN([C@@H](C)CO)C(=O)Cc2cc(NC(=O)Cc3cn(C)c4ccccc34)ccc2O[C@@H]1CN(C)C(=O)Nc1ccc2c(c1)OCO2,6,1,-7,-2,·,0
Fc1ccc(CNC(=S)NCc2ccc(F)cc2)cc1,15,1,2,-31*,0,0
Cc1cccc(C)c1Nc1nnc(SCc2cc([N+](=O)[O-])cc3c2OCOC3)s1,244*,-2,·,-14,·,0
Cc1cc(C)n(-c2ccc(C(=O)OCn3nnc4ccccc4c3=O)cc2)n1,1,3,·,-20,·,·
SMILES,Statin myotox sup,SIRT5 inh,E-selectin induc,rRNA inh HTS,FN deposition inh,FGF22 binding
COc1c(Br)cc([N+](=O)[O-])c(OC)c1C(=O)NC(=O)Nc1cc(Cl)cc(Cl)c1,·,-5,4,·,-2,0
CCn1c(=S)sc2c(=O)n(-c3ccccc3)c(=S)[nH]c21,·,4,1,-30*,·,0
C[C@@H]1CN([C@H](C)CO)C(=O)c2cc(NS(=O)(=O)c3cccs3)ccc2O[C@@H](C)CCCCO[C@H]1CN(C)C(=O)NC1CCCCC1,-55,3,0,-3,·,-1
C[C@H](CO)N1C[C@H](C)[C@H](CN(C)Cc2ccc(C(=O)Nc3ccccc3N)cc2)Oc2c(NC(=O)C3CC3)cccc2C1=O,7,8,0,2,·,0
COc1cc(C=C(c2nc3ccccc3s2)c2nc3ccccc3s2)cc(OC)c1O,·,·,·,·,0,·
CSc1nsc2nc(=O)c(/C=C3\C=Nc4ccccc43)c(N)n12,·,2,·,-23,3,1.5*
CNC[C@H]1OCCCC[C@@H](C)Oc2ccc(NS(C)(=O)=O)cc2C(=O)N([C@@H](C)CO)C[C@@H]1C,-9,-3,2,6,·,0
CC(C)Cc1nnc(NC(=O)Cc2ccc([N+](=O)[O-])cc2)s1,·,29*,·,8,-11,0
COC(=O)CC1=C(c2ccc([N+](=O)[O-])cc2)CCC1=O,-1,16*,0,-19*,14,0
O=c1cc(-c2ccccc2F)oc2ccccc12,5,·,0,·,2,·
CC(C(=O)NC(N)=O)N1C(=O)NC(c2ccccc2)(c2ccccc2)C1=O (centres undefined),7,19*,0,1,3,0
CCc1ccc(-c2cc(C)no2)cc1S(=O)(=O)Nc1cc(C)ccn1,-4,32*,0,5,-4,0
CC(C)C[C@@H]1NC(=O)[C@H]2C[C@@H](C(=O)NCCCCCN)[C@@H](c3cccc(OCCO)c3)N2C1=O,·,-2,·,·,·,0
Cc1cc(C)n2nc(C)c(Br)c2n1,·,1,·,8,-14,44*
CCOC(=O)C1CCCN(C(=O)c2cc(S(=O)(=O)N(C)C)ccc2N2CCCC2)C1 (centres undefined),3,2,428*,-1,-10,0
O=C(Nc1ccccc1)N[C@H]1CC[C@H](CCn2cc(C3(O)CCCC3)nn2)O[C@H]1CO,5,-1,0,-5,-18,0
CCCN1C[C@H](C)[C@H](OC)CN(C)C(=O)c2ccc(NC(=O)CC)cc2OC[C@H]1C,-36,·,0,3,0,·
COc1ccc(NC(=O)Nc2ccc3c(c2)C(=O)N([C@@H](C)CO)C[C@@H](C)[C@@H](CN(C)Cc2ccc(C(=O)Nc4ccccc4N)cc2)O3)cc1,·,16*,2,-5,-1,0
CC1CCCC(NC(=O)CSc2ccc(F)cc2)C1C (centres undefined),-3,-5,2,8,3,0
Cc1cccc(C(=O)NC(=S)Nc2ccccc2C(F)(F)F)c1,·,·,0,·,-3,·
Cc1ccccc1CN1N=C(/C=C/c2ccccc2)CCC1=O,-6,5,·,-31,-3,45*
CCCC1(C(=O)OCC)NC(c2ccc(O)cc2)C2C(=O)N(c3ccc4c(c3)OCCO4)C(=O)C21 (centres undefined),6,0,·,1,·,0
CCOc1ccc(OCCC(=O)OCC(=O)c2c(N)n(CC(C)C)c(=O)n(C)c2=O)cc1,1,·,0,-17*,9,0
C[C@@H]1CN([C@@H](C)CO)C(=O)Cc2cc(NS(=O)(=O)c3ccc(Cl)cc3)ccc2O[C@H]1CN(C)Cc1ccc(Cl)c(Cl)c1,?,26*,0,2,8,0
C[C@@H]1CN([C@H](C)CO)C(=O)c2cc(NC(=O)c3ccncc3)ccc2O[C@@H](C)CCCCO[C@@H]1CN(C)Cc1ccc(C(F)(F)F)cc1,?,11,0,6,11,0

# Source: PubChem
